According to article PMC5012948 (ChemMedChem, 2016):
Values joined by “and” are separate entries in the source; they are usually repeats but may differ in a detail not shown here. Identical values can stand only once. Like-named read-outs stand apart in the source and are kept apart here.

How the values were obtained:
[1] = target: SaHepPPS (Staphylococcus aureus, UniProt Q2FYG6); test: biochemical; type: biochemical; details: for Kd: substrate inhibition at high substrate concentrations
[2] = tested on: coupling enzymes (phosphatase and purine nucleoside phosphorylase); test: Control: inhibition of the coupling enzymes by high FPP and IPP; type: biochemical
[3] = tested on: human FPPS; details: cited from earlier work
[4] = tested on: B. subtilis; test: Synergy/antagonism two-drug combination assay; type: cell-based, Bacillus subtilis; details: 10 + sulfamethoxazole
How it was run: (§1)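 Checkerboard-style two-drug combinations of the test compound with antibiotics. Conversely, the test compound ran as a 3× gradient, 40 μg/mL to 18 ng/mL, with each antibiotic at half its MIC. New MICs came from Gompertz fits.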

[5] = tested on: B. subtilis and S. aureus; test: Synergy/antagonism assays, average FICI over both organisms; type: cell-based; details: drugs in combination with 10, both organisms, n = 24
How it was run: as §1

[6] = tested on: S. aureus; test: Synergy/antagonism two-drug combination assay; type: cell-based, Staphylococcus aureus
How it was run: as §1

[7] = tested on: S. aureus (Newman strain); test: S. aureus cell growth inhibition; type: cell-based, Staphylococcus aureus

CC(C)=CCC/C(C)=C/CC/C(C)=C/CO[P@@](=O)(O)OP(=O)(O)O (stereo in doubt) [FPP, farnesyl diphosphate]
Kd ([1]; Kd (dissociation constant for the inhibitory SES ternary complex)): 35 µM and ~35 µM
inhibition of the coupling enzymes [2]: this is not the case

O=P(O)(O)C(O)(Cn1ccnc1)P(=O)(O)O [compound 15, zoledronate]
activity against human FPPS [3]: potent activity
IC50 [1]: ~100 µM

CCCCCCCCCCCCC[n+]1ccn(CC(P(=O)([O-])O)P(=O)(O)O)c1 (centres unmarked) [compound 10]
FICI [4]: 1.73
FICIavg [5]: 1.43 ± 0.37
FICI ([6]; 10 + ampicillin): 1.40
FICI ([6]; 10 + tetracycline): 1.85
IC50 for S. aureus cell growth inhibition [7]: 7 µg/mL

C=C(C)CCOP(=O)(O)OP(=O)(O)O [IPP, isopentenyl diphosphate]
Kd ([1]; read-out: Kd (dissociation constant for the inhibitory SES ternary complex)): 300 ± 40 µM
inhibition of the coupling enzymes [2]: this is not the case

CC(C)=CCC/C(C)=C/CC/C(C)=C/CC/C(C)=C/COP(=O)(O)OP(=O)(O)O [GGPP, geranylgeranyl diphosphate]
Km ([1]; GGPP as substrate): 652 µM
Vmax ([1]; GGPP as substrate): 2.2 µM/min
substrate-inhibition effect at high concentrations ([1]; high concentrations): did not exhibit the substrate-inhibition effect
